Measured values as given in paper PMC4207547 (Journal of Medicinal Chemistry, 2014).

Biological target: T1, CXCR2 (Homo sapiens, UniProt P25025)
T1 sequence (P25025 1-360): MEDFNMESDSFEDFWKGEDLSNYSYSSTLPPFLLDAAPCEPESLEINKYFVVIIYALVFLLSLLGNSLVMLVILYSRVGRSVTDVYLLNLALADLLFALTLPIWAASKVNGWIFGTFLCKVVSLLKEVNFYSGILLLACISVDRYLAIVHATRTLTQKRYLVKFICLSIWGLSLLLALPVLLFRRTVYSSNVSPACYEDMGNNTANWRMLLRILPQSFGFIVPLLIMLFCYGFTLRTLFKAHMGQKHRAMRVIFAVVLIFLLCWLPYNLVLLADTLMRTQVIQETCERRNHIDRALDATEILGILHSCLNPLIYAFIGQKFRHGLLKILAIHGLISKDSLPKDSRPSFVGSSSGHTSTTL
Test: CXCL1-stimulated Ca2+ flux in whole human neutrophils
Format: cell-based
Conditions: CXCL1-stimulated Ca2+ flux, hPMNs
Procedure, shortened: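 Human neutrophils were isolated from blood by dextran sedimentation, Histopaque 1077 gradient and hypotonic RBC lysis (>95% pure, >98% viable). Cells were loaded with FLIPR Calcium 3 dye in HEPES-buffered Ca/Mg-free HBSS with compound or 1% DMSO for 30 min at 37 °C, then resuspended in HEPES-HBSS with Ca2+/Mg2+ and challenged with CXCL1.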

fold improvement in potency relative to 2-carboxylate 51 [fold] | fold reduction in activity relative to 7 | fold lower potency than 60 [fold] | Compound
2 |  |  | COC(=O)c1ccccc1CSc1ccc(C(=O)Nc2ccc(F)cc2)cn1 [Compound 50, Methyl 2-((5-(4-Fluorophenylcarbamoyl)pyridin-2-ylthio)methyl)benzoate]
~10 |  |  | O=C(Nc1ccc(F)cc1)c1ccc(SCc2ccccc2-c2nn[nH]n2)nc1 [Compound 52, 6-(2-(2H-Tetrazol-5-yl)benzylthio)-N-(4-fluorophenyl)nicotinamide]
 | approximately 7 fold |  | CC1(C)OB(c2ccccc2CSc2ccc(C(=O)Nc3ccc(F)cc3)cn2)OC1(C)C [Compound 53, N-(4-Fluorophenyl)-6-(2-(4,4,5,5-tetramethyl-1,3,2-dioxaborolan-2-yl)benzylthio)nicotinamide]
 | 7 fold |  | O=C(Nc1ccc(OC(F)(F)F)cc1)c1ccc(SCc2ccccc2B(O)O)nc1 [Compound 54, 2-((5-(4-(Trifluoromethoxy)phenylcarbamoyl)pyridin-2-ylthio)methyl)phenylboronic acid]
 | 14 fold |  | O=C(Nc1ccncc1)c1ccc(SCc2ccccc2B(O)O)nc1 [Compound 57, 2-((5-(Pyridin-4-ylcarbamoyl)pyridin-2-ylthio)methyl)phenylboronic acid]
 | 3 fold |  | O=C(Nc1ccc(O)cc1)c1ccc(SCc2ccccc2B(O)O)nc1 [Compound 58, 2-((5-(4-Hydroxyphenylcarbamoyl)pyridin-2-ylthio)methyl)phenylboronic acid]
 | 8 fold |  | O=C(Nc1ccc(F)cn1)c1ccc(SCc2ccccc2B(O)O)nc1 [Compound 59, 2-((5-(5-Fluoropyridin-2-ylcarbamoyl)pyridin-2-ylthio)methyl)phenylboronic acid]
 |  | 11 | O=C(c1ccc(SCc2ccccc2B(O)O)nc1)N(Cc1ccncc1)c1ccc(F)cc1 [Compound 61, 2-((5-((4-Fluorophenyl)(pyridin-4-ylmethyl)carbamoyl)pyridin-2-ylthio)methyl)phenylboronic acid]

Same assay, conditions: hPMNs; SAR discussion

Compound | activity against CXCL1-stimulated Ca2+ flux, in words
O=C(Nc1ccc(F)cc1)c1ccc(SC2CCOC2=O)nc1 (stereo not shown) [Compound 9, N-(4-Fluorophenyl)-6-(2-oxotetrahydrofuran-3-ylthio)nicotinamide] | loss of activity
O=C(Nc1ccc(F)cc1)c1ccc(SCS(=O)(=O)c2ccccc2)nc1 [Compound 10, N-(4-Fluorophenyl)-6-(phenylsulfonylmethylthio)nicotinamide] | loss of activity
O=C(Nc1ccc(F)cc1)c1ccc(SC[N+](=O)[O-])nc1 [Compound 11, N-(4-Fluorophenyl)-6-(nitromethylthio)nicotinamide] | loss of activity
CCOP(=O)(CSc1ccc(C(=O)Nc2ccc(F)cc2)cn1)OCC [Compound 12, Diethyl (5-(4-fluorophenylcarbamoyl)pyridin-2-ylthio)methylphosphonate] | loss of activity
O=C(Nc1ccc(F)cc1)c1ccc(Sc2ccccc2)nc1 [Compound 45, N-(4-Fluorophenyl)-6-(phenylthio)nicotinamide] | loss of activity

Other lines, results leading:

activity against CXCL1-stimulated Ca2+ flux, in words | Compound
inactive | COC(=O)c1ccc(CSc2ccc(C(=O)Nc3ccc(F)cc3)cn2)cc1 [Compound 46, Methyl 4-((5-(4-Fluorophenylcarbamoyl)pyridin-2-ylthio)methyl)benzoate]
inactive | COC(=O)c1cccc(CSc2ccc(C(=O)Nc3ccc(F)cc3)cn2)c1 [Compound 48, Methyl 3-((5-(4-Fluorophenylcarbamoyl)pyridin-2-ylthio)methyl)benzoate]
abrogated all activity | O=C(O)c1ccc(NC(=O)c2ccc(SCc3ccccc3B(O)O)nc2)cc1 [Compound 55, 4-(6-(2-Boronobenzylthio)nicotinamido)benzoic acid]
abrogated all activity | O=C(Nc1ccc(-c2nn[nH]n2)cc1)c1ccc(SCc2ccccc2B(O)O)nc1 [Compound 56, 2-((5-(4-(2H-Tetrazol-5-yl)phenylcarbamoyl)pyridin-2-ylthio)methyl)phenylboronic acid]
completely devoid of activity | O=C(c1ccc(SCc2ccccc2B(O)O)nc1)N(CC1CCCCN1)c1ccc(F)cc1 (stereo not shown) [Compound 62, 2-((5-((4-Fluorophenyl)(piperidin-2-ylmethyl)carbamoyl)pyridin-2-ylthio)methyl)phenylboronic acid]
A similar finding | O=C(O)CN(C(=O)c1ccc(SCc2ccccc2B(O)O)nc1)c1ccc(F)cc1 [Compound 63, 2-(6-(2-Boronobenzylthio)-N-(4-fluorophenyl)nicotinamido)acetic acid]

Same assay, conditions: inhibition of CXCL1-stimulated Ca2+ flux in whole hPMNs; mean ± standard error

IC50 [µM] | Compound
> 5 | N-(4-Fluorophenyl)-6-(4-(5-methyl-1,2,4-oxadiazol-3-yl)benzylthio)nicotinamide [Compound 18]

Same assay, conditions: read-out: inhibition of CXCL1-mediated intracellular Ca2+ release

inhibition at 5 µM [%] | Compound
> 50 | O=C(Nc1ccc(F)cc1)c1ccc(SCC2CCCCO2)nc1 (stereo not shown) [Compound 13, N-(4-Fluorophenyl)-6-((tetrahydro-2H-pyran-2-yl)methylthio)nicotinamide]
> 50 | O=C(Nc1ccc(F)cc1)c1ccc(SCc2ccncc2)nc1 [Compound 15, N-(4-Fluorophenyl)-6-(pyridin-4-ylmethylthio)nicotinamide]
> 50 | O=C(Nc1ccc(F)cc1)c1ccc(SCC2CCOCC2)nc1 [Compound 17, N-(4-Fluorophenyl)-6-((tetrahydro-2H-pyran-4-yl)methylthio)nicotinamide]
> 50 | O=C(Nc1ccc(F)cc1)c1ccc(SCC2CCCO2)nc1 (stereo not shown) [Compound 20, N-(4-Fluorophenyl)-6-((tetrahydrofuran-2-yl)methylthio)nicotinamide]
> 50 | O=C(Nc1ccc(F)cc1)c1ccc(SCc2ccc([N+](=O)[O-])o2)nc1 [Compound 22, N-(4-Fluorophenyl)-6-((5-nitrofuran-2-yl)methylthio)nicotinamide]
> 50 | O=C(Nc1ccc(F)cc1)c1ccc(SCc2ccccc2)nc1 [Compound 30, 6-(Benzylthio)-N-(4-fluorophenyl)nicotinamide]
> 50 | O=C(Nc1ccc(F)cc1)c1ccc(SCc2ccc(Cl)c(Cl)c2)nc1 [Compound 43, 6-(3,4-Dichlorobenzylthio)-N-(4-fluorophenyl)nicotinamide]

Tested on: CXCR1
Test: not given
Conditions: cited from earlier work

Compound | effect on CXCL8 binding to CXCR1, in words
CC(C)Cc1ccc([C@@H](C)C(=O)NS(C)(=O)=O)cc1 [reparixin, Reparixin] | no effect
